# Screening results deposited in PubChem BioAssay by several laboratories.
# Shown are actives, neighbours in structure and some others; about 4.2% of the full set was active somewhere.
# TMEM16A inh: mouse TMEM16A channel inhibition, primary screen; Q8BHY3; HEK293 TMEM16A/YFP iodide influx fluorescence, ionomycin; normalized B-score (activity score, 25-100; higher = stronger inhibition) at 10 µM; 310,000 compounds, 1.2% hits;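 active = ratio plate-corrected score three or more library SD toward inhibition, starting fluorescence score within five deviations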;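 also: score derived from kinetic fluorescence span divided by baseline fluorescence per well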
# TMEM16A act: mouse TMEM16A channel activation, primary screen; Q8BHY3; AID 623877; B-score at 10 µM; HEK293 TMEM16A/YFP-H148Q/I152L, iodide quench fluorescence; hits give low values; 340,000 compounds, 0.3% hits;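 active = fluorescence-ratio B-score plate-corrected deviation score at least 3 library SD below zero, with starting fluorescence score within 5 deviations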;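 also: channel opened by trigger with iodide after compound preincubation; score built on the fluorescence ratio of max minus min over baseline; more negative score means more quench and so TMEM16A activation or potentiation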
# Hep lipid drop: modulators of hepatic lipid droplet formation | inhibition, % at 6.5 µM | 240,000 compounds, 0.4% hits | AML12 mouse hepatocytes, oleate lipid droplets, BODIPY imaging | AID 1656;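 active = lipid droplet intensity inhibited by at least 50%, with more than 500 cells counted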
#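 Technique: fluorescence imaging, 20x objective, two fields per well / Assay system: AML12 hepatocytes (mouse) / Measure: % inhibition of lipid droplet signal / Doses: 6.5 µM single-point dosing / Incubation: overnight exposure / Reagent: 100 µM oleic acid challenge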
# XBP1 UPR activ: adaptive UPR (XBP1) activation | AID 463104 | activation, % at 20 µM | CHO-XBP1 luciferase reporter, IRE1-XBP1 UPR activation, luminescence; percent of tunicamycin response, DMSO as zero | 330,000 compounds, 0.33% hits;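 active = versus positive control, 20 µM dose yields 30% or more activation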
#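 Material: CHO cell line with stable XBP1 luciferase reporter; buffer or medium: F12 medium containing 10% fetal bovine serum; compound: single point, 20 µM final compound, 1% DMSO; incubation: 6 h treatment, 37 °C; measured by: glow luminescence from Steady-Glo reagent; evaluation: activation, % of tunicamycin; control set: tunicamycin high, DMSO low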
# CHOP inh: CHOP inhibition in unfolded protein response | CHO-K1 CHOP-promoter luciferase, tunicamycin-induced, 15-18 h | inhibition, % at 10 µM | 220,000 compounds, 3.8% hits | AID 2732;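 active = compounds that reduced the stress-induced luciferase reporter signal by more than about 70% of percent inhibition, limit read from the data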
# UPR CHOP act: activators of apoptotic arm of unfolded protein response (CHOP) | CHO-CHOP luciferase reporter, UPR activation, luminescence; percent of tunicamycin response over DMSO baseline | activation, % at 10 µM | 330,000 compounds, 0.34% hits | AID 449763;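 active = at 10 µM dose, activation of 40% or more, normalized to positive control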
#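 Dosing – one dose, 10 µM in 0.5% DMSO · System – CHO-CHOP cells, stable luciferase reporter of PERK-eIF2a-CHOP signalling · Input – 500 cells/well · Control set – tunicamycin 10 µg/mL final as positive, DMSO-only wells as negative · Timing – 6 h compound treatment, 37 °C · Measure – % activation vs tunicamycin · Technique – luminescence read with Steady-Glo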
# XBP1 UPR conf: confirmation of adaptive unfolded protein response (XBP1) activators | activation, % at 20 µM | CHO-XBP1 IRE1-XBP1 luciferase reporter, luminescence | shares compounds with XBP1 UPR activ | 1,000 compounds, 63% hits;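 active = reporter signal at least 30% of the positive control's activation in two or more of four replicate wells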
# TMEM16A reconf: re-confirmation of mouse TMEM16A chloride channel inhibitors; inhibition, % at 10 µM; HEK293 TMEM16A/YFP-H148Q, iodide quench fluorescence; ionomycin added to raise cell calcium; 2,300 compounds, 39% hits; shares compounds with TMEM16A inh; AID 652189;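 active = mean duplicate percent inhibition, scaled so buffer wells are 0 and the reference blocker 100, over three buffer SD above buffer mean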
# HEK293 Ca mobil: counter-screen for TMEM16A inhibitors: effect on calcium mobilization | shares compounds with TMEM16A inh | TMEM16A/YFP HEK293, Fluo4 calcium mobilization | calcium response (% of ionomycin), % at 10 µM | 2,300 compounds, 2% hits | AID 652231;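 active = duplicate-averaged calcium signal over 20% of the ionomycin maximum, relative to buffer baseline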;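 also: each well's signal is peak minus trough fluorescence divided by its pre-addition baseline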
# YFP-HEK293 quench: parental YFP-HEK293 iodide quench counter-screen activity | ionomycin | YFP ratio F(max-min)/F0 at 10 µM | 2,300 tested, under 10 active | AID 652233 | shares compounds with TMEM16A inh;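 active = yellow fluorescent protein signal ratio exceeding the buffer control mean by over 5 SD of those controls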;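 also: ratio is mean of duplicate wells from kinetic YFP trace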
# ClC-1 inh: blocks the rat ClC-1 voltage-dependent chloride channel. shares compounds with TMEM16A inh. CHO ClC-1-YFP, iodide influx fluorescence quench; iodide control reads 0, buffer control 100. ratio percent, % at 10 µM. 2,300 tested, under 10 active. AID 652236;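 active = duplicate-mean ratio percent above the mean of iodide-only control wells, which defines zero, plus 5 of their SD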;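 also: higher percent means stronger block of ClC-1 iodide influx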
# A number is an active result; - = inactive; . = not tested or not shown.
SMILES,TMEM16A inh,TMEM16A act,Hep lipid drop,XBP1 UPR activ,CHOP inh,UPR CHOP act,TMEM16A reconf,HEK293 Ca mobil,YFP-HEK293 quench,ClC-1 inh,others
O=C1NC(=O)C(c2ccccc2)N1 (stereo not given),.,-,.,.,.,.,.,.,.,.,
CCS(=O)(=O)CCSc1nc2ccccc2s1,-,-,.,-,-,-,.,.,.,.,
O=S(=O)(NCCSCc1c(Cl)cccc1Cl)c1ccc2c(c1)OCCO2,25,-,.,-,-,-,-,-,-,-,
COc1cc(/C=N/NC(=O)c2ccc(COc3cc(C)ccc3C(C)C)cc2)cc(OC)c1O,-,-,-,-,-,-,.,.,.,.,
CCOc1ccccc1-c1nc(C(N)=O)c2[nH]c(=O)n(-c3cccc(C)c3)c2n1,-,-,.,-,-,-,.,.,.,.,
CC(C)=CCc1c2c(c(O)c3c(=O)c4c(oc13)-c1cc(O)c(O)cc1OC4C=C(C)C)C=CC(C)(C)O2 (stereo not given),-,.,.,-,.,-,.,.,.,.,
COC(=O)c1cc2sc(Cl)cc2n1CC(=O)Nc1ccc(OC)c(OC)c1OC,-,-,.,-,-,-,.,.,.,.,
Brc1cc2c(cc1/C=N/Nc1nc3ccccc3s1)OCO2,-,-,.,33,-,-,.,.,.,.,XBP1 UPR conf=155
Cc1csc(NC(=O)c2ccc(Cn3nc(C)c(Br)c3C)o2)n1,100,-,-,-,.,-,25.0%,-,-,-,
COc1ccc2sc(-c3ccc(SC)cc3)c(/C=C/c3ccc(OC)c(OC)c3)c2c1,.,-,.,-,.,-,.,.,.,.,
COc1ccccc1NS(=O)(=O)c1cc(NC(=O)c2ccc(Cl)nc2)ccc1Cl,25,-,-,-,-,-,25.5%,-,-,-,
Cc1cc(C)c(S(=O)(=O)Nc2ccc3c4c(cccc24)CC3)c(C)c1,100,-,.,30,-,-,-,-,-,-,XBP1 UPR conf=-
N#C/C(=N\Nc1c(Cl)cccc1Cl)C(=O)NN,25,-,-,-,-,-,-,-,-,-,
Oc1c(Br)cc(Br)cc1C=Nc1cccc2ncccc12,-,-,.,-,.,-,18%,-,-,-,
CCCC(C)c1oc(=O)cc(O)c1C (stereo not given),.,.,.,-,.,-,.,.,.,.,
Cc1ccc(Nc2nc(-c3c(C)nc4ccccn34)cs2)cc1,25,-,.,41,85,-,32%,-,-,-,XBP1 UPR conf=35
COc1cc2[nH]c3c(N4CCN(c5ccc(Cl)cc5)CC4)ncnc3c2cc1OC,-,-,.,39,-,-,.,.,.,.,XBP1 UPR conf=33
Cc1nc(-c2ccc(S(=O)(=O)Nc3ccc(Br)cc3Cl)s2)cs1,100,-,-,-,-,-,34%,-,-,-,
O=C(NCCC1=CCCCC1)c1ccc(-n2cncn2)c([N+](=O)[O-])c1,-,-,.,-,.,-,.,.,.,.,
CCCc1ccc(OC(=O)c2cccs2)cc1,-,-,-,-,-,-,.,.,.,.,
O=C(c1ccc(Cl)cc1)C1CCCN(Cc2cnn(-c3ccccc3)c2)C1 (stereo not given),100,-,-,-,-,-,33%,-,-,-,
CC(=O)c1c(C)[nH]c(C(=O)OCCOc2ccccc2)c1C,-,-,-,-,-,-,.,.,.,.,
O=Cc1cn(-c2ccc(F)cc2)c2ccccc12,-,-,-,-,-,-,.,.,.,.,
O=C(/C=C/c1cc([N+](=O)[O-])ccc1OC(F)F)Nc1cccc([N+](=O)[O-])c1,-,-,-,102,-,-,.,.,.,.,XBP1 UPR conf=28
CCCCOc1ccc(C(=O)N(CC)CC(=O)NCc2cccs2)cc1,-,-,-,-,.,-,.,.,.,.,
SMILES,TMEM16A inh,TMEM16A act,Hep lipid drop,XBP1 UPR activ,CHOP inh,UPR CHOP act,TMEM16A reconf,HEK293 Ca mobil,YFP-HEK293 quench,ClC-1 inh,others
O=C(NN=Cc1c(O)ccc2ccccc12)c1ccc2c(c1)OCO2,.,-,.,-,.,-,.,.,.,.,
COCCn1c(C)cc(C(=O)CSc2nc(C)c(C)c(C)n2)c1C,-,-,-,-,-,-,.,.,.,.,
Cc1ccc(C(C)(C)C)cc1S(=O)(=O)Nc1nc2ccccc2nc1Cl,100,-,.,-,.,-,39.5%,-,-,-,
CSc1ccc(CN(C)C(=O)c2ccc(S(=O)(=O)Nc3ccccc3)cc2)cc1,25,-,.,-,.,-,-,-,-,-,
Nc1cc(OCC(F)(F)F)cc([N+](=O)[O-])c1,-,-,-,-,-,-,.,.,.,.,
O=C1CC(N2CCC(c3nc4ccccc4o3)CC2)C(=O)N1c1ccc(F)cc1 (stereo not given),-,-,-,-,-,-,.,.,.,.,
COc1ccc(S(=O)(=O)NCC2CC3C=CC2C3)cc1OC (stereo not given),-,-,-,-,.,-,.,.,.,.,
FC(F)(F)c1cc(-c2ccco2)nc(NCc2ccco2)n1,-,-,-,-,-,-,.,.,.,.,
COC(=O)c1ccc(N2CCN(C)CC2)c(NC(=O)c2ccc(-c3ccc(Cl)cc3)o2)c1,-,-,-,45,.,-,.,.,.,.,XBP1 UPR conf=-
CC1CCCCC1NC(=O)C1CCN(S(=O)(=O)N2CCOCC2)CC1 (stereo not given),-,-,.,-,-,-,.,.,.,.,
O=C(CN(Cc1ccc(Br)cc1)S(=O)(=O)c1ccccc1)NCc1cccnc1,-,-,-,-,.,-,.,.,.,.,
CCC(C)n1c(NC(=O)c2ccccc2)c(C#N)c2nc3ccccc3nc21 (stereo not given),-,-,.,63,.,-,.,.,.,.,XBP1 UPR conf=-
COC1(OC)N=C(N)C2(C#N)C(c3ccc(F)cc3)C12C#N (stereo not given),-,-,-,-,-,-,.,.,.,.,
O=C(O)c1cccc(NC(=S)N/N=C/c2ccccc2OCc2cccc(Br)c2)c1,.,-,-,.,-,.,.,.,.,.,
CCN(CC)S(=O)(=O)c1cc(NC(=O)COC(=O)CCC(=O)c2cccs2)ccc1C,25,-,-,-,-,-,23.5%,-,-,-,
Cc1cccc(S(=O)(=O)C(C#N)c2nc3ccccc3nc2N2CCOCC2)c1 (stereo not given),100,-,.,-,-,-,-,-,-,-,
COc1cccc(OCCN2CCN(c3ncnc4c3cnn4-c3ccccc3)CC2)c1,100,-,.,-,-,-,-,-,-,-,
CC(=O)Nc1ccc(S(=O)(=O)N(C)CC(=O)N2CCN(C(=O)c3ccco3)CC2)cc1,.,-,.,-,.,-,.,.,.,.,
